Data taken from ChEMBL document CHEMBL1132918, “Synthesis and evaluation of tryprostatin B and demethoxyfumitremorgin C analogues” (J Med Chem, 2000).

Columns and labels:
[1] = test system: NCI-60 human tumor cell line panel (Homo sapiens); assay: Cytostatic effect in NCI-60 human tumor cell lines.; set-up: unit not given here
Colon cell = assay: Inhibitory activity against Colon cell line; type: functional, cell-based; settings: for IC50: Homo sapiens, Colon cell
3Y1 cell line = assay: Cytotoxicity in 3Y1 cells.; type: functional, Rattus norvegicus; set-up: unit not given here
Method in brief: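 Rat normal fibroblast 3Y1 cells grown in Dulbecco's modified MEM with 10% fetal calf serum, 5% CO2, humidified. Exponentially growing cells exposed to compounds for 24 h. Relative cell number = cell number at 24 h per initial cell number at 0 h × 100; DNA content distribution read by laser scanning cytometry.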

[2] = test system: Panel leukemia (Carcinoma cell lines); assay: Inhibitory activity against leukemia cell line; type: functional, cell-based; settings: for IC50: Homo sapiens, Panel leukemia (Carcinoma cell lines)
Prostate cell = assay: Inhibitory activity against prostate cell line; type: functional, cell-based; settings: Homo sapiens, Prostate cell
Renal cell = assay: Inhibitory activity against renal cell line; type: functional, cell-based; settings: for IC50: Homo sapiens, Renal cell
[3] = test system: non-small-cell lung cancer cell lines (Homo sapiens); assay: Inhibitory activity against non-small-cell lung cancer cell lines; settings: for IC50: Homo sapiens
Melanoma cell = assay: Inhibitory activity against melanoma cell line; type: functional, cell-based; settings: for IC50: Homo sapiens, Melanoma cell
Breast carcinoma cell = assay: Inhibitory activity against breast cell line; type: functional, cell-based; settings: for IC50: Homo sapiens, Breast carcinoma cell; for Log IC50: breast carcinoma cell
[4] = test system: NCI-60 human tumor cell line panel (Homo sapiens); assay: Mean concentration causing inhibition of cell growth in the NCI-60 human tumor cell line panel.
CNS cell = assay: Inhibitory activity against CNS cell line; type: functional, cell-based; settings: for IC50: Homo sapiens, CNS cell
Ovarian carcinoma cell = assay: Inhibitory activity against ovarian cell line; type: functional, cell-based; settings: Homo sapiens, Ovarian carcinoma cell
[5] = test system: NCI-60 human tumor cell line panel (Homo sapiens); assay: Mean averaged concentration for total growth inhibition, which signifies cytostatic effect

Compound | TGI [1] | IC50 (Colon cell) | LC50 (3Y1 cell line) | IC50 [2] | IC50 (Prostate cell) | IC50 (Renal cell) | IC50 [3] | IC50 (Melanoma cell) | IC50 (Breast carcinoma cell) | GI50 ([4]; Homo sapiens, NCI-60 panel) | IC50 (CNS cell) | IC50 (Ovarian carcinoma cell) | also measured
COc1cc([C@H]2c3[nH]c4ccccc4c3C[C@H]3C(=O)NCC(=O)N23)cc(OC)c1OC (relative stereo) | >-4 | > 100 µM | >-4 | 72.4 µM | > 100 µM | 95.5 µM | > 100 µM | > 100 µM | 93.3 µM | 95.5 µM | > 100 µM | > 100 µM | –
COc1cc([C@@H]2c3[nH]c4ccccc4c3C[C@H]3C(=O)N4CCC[C@H]4C(=O)N23)cc(OC)c1OC | -4.01 | 74.1 µM | >-4 | 32.4 µM | 72.4 µM | 77.6 µM | 69.2 µM | 87.1 µM | 46.8 µM | 66.1 µM | 74.1 µM | 77.6 µM | –
CC(C)=CCN1C(=O)[C@@H]2CCCN2C(=O)[C@@H]1Cc1c[nH]c2ccccc12 (stereo in doubt) | -4.01 | 95.5 µM | >-4 | 61.7 µM | > 100 µM | > 100 µM | 97.7 µM | > 100 µM | 89.1 µM | 85.1 µM | > 100 µM | > 100 µM | –
CC(C)=C[C@H]1c2[nH]c3ccccc3c2C[C@H]2C(=O)N3CCC[C@H]3C(=O)N21 (stereo in doubt; 3) [DEMETHOXYFUMITREMORGIN C] | -4.02 | 53.7 µM | >-4 | 34.7 µM | 50.1 µM | – | 52.5 µM | – | – | – | – | 70.8 µM | Log IC50 (Renal cell; renal cell): -4.61; Log IC50 (Melanoma cell; melanoma cell): -4.32; Log IC50 (Breast carcinoma cell): -4.43; GI50 [4]: 43.7 µM; Log IC50 (CNS cell; cns cell): -4.36
COc1cc(CN2C(=O)[C@@H]3CCCN3C(=O)[C@@H]2Cc2c[nH]c3ccccc23)cc(OC)c1O | – | 87.1 µM | >-4 | 64.6 µM | > 100 µM | > 100 µM | 87.1 µM | 95.5 µM | 95.5 µM | 91.2 µM | > 100 µM | > 100 µM | TGI [5]: >-4
CC(C)=CCN1C(=O)[C@@H]2CCCN2C(=O)[C@@H]1Cc1c[nH]c2ccccc12 (stereo in doubt; 5a) | >-4 | – | – | – | – | – | – | – | – | – | – | – | Log IC50 (Colon cell; colon cell): > -4; Log IC50 ([2]; panel leukemia (carcinoma cell lines)): > -4; Log IC50 [3]: > -4; Log IC50 (Breast carcinoma cell): > -4; GI50 [4]: > 100 µM
COc1cc([C@@H]2c3[nH]c4ccccc4c3C[C@H]3C(=O)N4CCC[C@H]4C(=O)N23)cc(OC)c1O | >-4 | > 100 µM | >-4 | > 100 µM | > 100 µM | > 100 µM | > 100 µM | > 100 µM | > 100 µM | > 100 µM | > 100 µM | > 100 µM | –
COc1cc([C@@H]2c3[nH]c4ccccc4c3C[C@H]3C(=O)NCC(=O)N23)cc(OC)c1O (relative stereo) | -4.01 | 46.8 µM | >-4 | 38 µM | 70.8 µM | 55 µM | 56.2 µM | 45.7 µM | 49 µM | 50.1 µM | 38 µM | 66.1 µM | –
O=C1[C@@H]2Cc3c([nH]c4ccccc34)[C@H](c3ccccc3)N2C(=O)[C@@H]2CCCN12 | >-4 | 41.7 µM | >-4 | 13.8 µM | 85.1 µM | 42.7 µM | 63.1 µM | 51.3 µM | 36.3 µM | 47.9 µM | > 100 µM | 57.5 µM | –
COc1cc([C@H]2c3[nH]c4ccccc4c3C[C@H]3C(=O)N4CCC[C@H]4C(=O)N23)cc(OC)c1OC | >-4 | 93.3 µM | >-4 | 64.6 µM | 91.2 µM | 95.5 µM | 70.8 µM | 93.3 µM | 97.7 µM | 87.1 µM | 95.5 µM | 72.4 µM | –
